Test results reported in ChEMBL document CHEMBL1155126, “2-N-Methyl modifications and SAR studies of manzamine A” (Bioorg Med Chem, 2008).
Converted amounts (≈) assume the structure as drawn. The source made the active and inactive calls. The calls are words filed in the database; no cut-off is given here.

How the values were obtained:
Plasmodium falciparum [1] = assay: Antimalarial activity after 72 hrs against chloroquine-sensitive Plasmodium falciparum D6 as LDH activity; format: functional, organism-based; details: D6, 72 h
Procedure, shortened: (§1)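 D6 or W2 parasitised red cells (2% parasitemia, 2% hematocrit) in RPMI 1640 with 10% human serum and 60 µg/mL amikacin, added to serially diluted samples. Cultures were gassed with 90% N2/5% O2/5% CO2 and held 72 h at 37 °C. Parasite LDH was read with Malstat reagent plus NBT/PES, stopped with 5% acetic acid, at 650 nm.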

Plasmodium falciparum [2] = assay: Antimalarial activity after 72 hrs against chloroquine-resistant Plasmodium falciparum W2 as LDH activity; format: functional, organism-based; details: W2, 72 h; procedure, shortened: as §1
[3] = Selectivity index, ratio of IC50 for african green monkey (Cercopithecus aethiops) Vero cells to IC50 for chloroquine-resistant Plasmodium falciparum W2; format: toxicity, cell-based; details: read-out: Ratio IC50
Procedure, shortened: (§2)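 Ratio of Vero IC50 (neutral red, 48 h exposure) to P. falciparum IC50 from the 72 h LDH assay on the matching strain (W2 or D6).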

Vero [4] = assay: Cytotoxicity against african green monkey Vero cells at 17 uM after 48 hrs by neutral red assay; format: cell-based; details: chlorocebus sabaeus
Procedure, shortened: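 Vero cells seeded at 25,000 cells/well and incubated 24 h. Samples added at a range of concentrations, top concentration 17 µM, then incubated a further 48 h. Viable cells measured by Neutral Red uptake. IC50 taken from dose-response curves; doxorubicin positive control.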

[5] = Selectivity index, ratio of IC50 for african green monkey (Cercopithecus aethiops) Vero cells to IC50 for chloroquine-sensitive Plasmodium falciparum D6; format: toxicity, cell-based; details: read-out: Ratio IC50; procedure, shortened: as §2
Staphylococcus aureus [6] = assay: Antimicrobial activity against methicillin-resistant Staphylococcus aureus ATCC 43300 at 3.0 uM; format: functional, organism-based
Staphylococcus aureus [7] = assay: Antimicrobial activity against methicillin-resistant Staphylococcus aureus ATCC 43300; format: functional, organism-based
Procedure, shortened: (§3)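 Modified CLSI broth microdilution; M. intracellulare by a modified Franzblau method. Samples were serially diluted in 20% DMSO/saline and tested in duplicate. Inocula were set by OD630 in broth. MIC is the lowest concentration with no detectable growth; MFC/MBC is the lowest concentration giving no growth after 5 µL is subcultured to agar.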

[8] = tested on: Mycobacterium intracellulare; assay: Antimicrobial activity against Mycobacterium intracellular ATCC 23068; format: functional, organism-based
Procedure, shortened: (§4)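 Broth microdilution following modified CLSI methods; M. intracellulare by a modified Franzblau method. Samples serially diluted in 20% DMSO/saline and plated in duplicate. Inocula set by OD630 of suspensions in incubation broth. Growth read at 630 nm, or fluorescence 544ex/590em for M. intracellulare, before and after incubation. MIC is the lowest concentration with no detectable growth. MFC/MBC comes from subculturing clear wells onto agar.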

Cryptococcus neoformans [9] = assay: Antimicrobial activity against Cryptococcus neoformans ATCC 90113
Cryptococcus neoformans [10] = assay: Antimicrobial activity against Cryptococcus neoformans ATCC 90113 at 89 uM; format: functional, organism-based
Candida albicans [11] = assay: Antimicrobial activity against Candida albicans ATCC 90028; format: functional, organism-based
Procedure, shortened: as §3, with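 “broth. Growth was read before and after incubation at 630 nm, or by fluorescence 544ex/590em for A. fumigatus and M. intracellulare.” for “broth.”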

Cryptococcus neoformans [12] = assay: Antimicrobial activity against Cryptococcus neoformans ATCC 90113; format: functional, organism-based; procedure, shortened: as §4
Aspergillus fumigatus = assay: Antimicrobial activity against Aspergillus fumigatus ATCC 90906; format: functional, organism-based
Procedure, shortened: as §3, with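 “broth. Growth was read before and after incubation at 630 nm, or by fluorescence 544ex/590em for A. fumigatus and M. intracellulare.” for “broth.”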

Staphylococcus aureus [13] = assay: Antimicrobial activity against methicillin-resistant Staphylococcus aureus ATCC 43300 at 91 uM; format: functional, organism-based
Pseudomonas aeruginosa = assay: Antimicrobial activity against Pseudomonas aeruginosa ATCC 27853; format: functional, organism-based
Procedure, shortened: as §3, with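 “broth. Growth was read before and after incubation at 630 nm, or by fluorescence 544ex/590em for A. fumigatus and M. intracellulare.” for “broth.”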

Vero [14] = assay: Cytotoxicity against african green monkey Vero cells after 48 hrs by neutral red assay; format: cell-based; details: Chlorocebus sabaeus
Procedure, shortened: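 Vero monkey kidney fibroblasts were seeded at 25,000 cells/well and grown 24 h. Samples at graded concentrations were then added for 48 h. Viable cells were counted by neutral red uptake, and IC50 was taken from dose-response curves, with doxorubicin as positive control.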

Escherichia coli = assay: Antimicrobial activity against Escherichia coli ATCC 35218; format: functional, organism-based
Procedure, shortened: as §3, with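 “broth. Growth was read before and after incubation at 630 nm, or by fluorescence 544ex/590em for A. fumigatus and M. intracellulare.” for “broth.”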

Candida albicans [15] = assay: Antimicrobial activity against Candida albicans ATCC 90028 at 91 uM; format: functional, organism-based
Plasmodium falciparum [16] = assay: Antimalarial activity after 72 hrs against chloroquine-resistant Plasmodium falciparum W2 at 8 uM as LDH activity; format: functional, organism-based
[17] = tested on: Mycobacterium intracellulare; assay: Antimicrobial activity against Mycobacterium intracellular ATCC 23068 at 89 uM; format: functional, organism-based
Candida albicans [18] = assay: Antimicrobial activity against Candida albicans ATCC 90028 at 89 uM; format: functional, organism-based
Staphylococcus aureus [19] = assay: Antimicrobial activity against methicillin-resistant Staphylococcus aureus ATCC 43300 at 89 uM; format: functional, organism-based
Plasmodium falciparum [20] = assay: Antimalarial activity after 72 hrs against chloroquine-sensitive Plasmodium falciparum D6 at 8 uM as LDH activity; format: functional, organism-based
Hepatitis C virus [21] = assay: Antiviral activity against HCV at 10 uM; format: functional, Hepacivirus hominis
Procedure, shortened: (§5)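 HCV replicon in Huh-7 cells. Compound tested at 10 µM in triplicate, added immediately after seeding. HCV RNA and rRNA measured as ΔCt values and reported as % inhibition of each.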

Hepatitis C virus [22] = assay: Antiviral activity against HCV in Huh7 cells at 10 uM by replicon assay; format: functional, Hepacivirus hominis, Huh-7; procedure, shortened: as §5
Candida albicans [23] = assay: Antimicrobial activity against Candida albicans ATCC 90028 at 87 uM; format: functional, organism-based
[24] = tested on: Mycobacterium intracellulare; assay: Antimicrobial activity against Mycobacterium intracellular ATCC 23068 at 87 uM; format: functional, organism-based
Staphylococcus aureus [25] = assay: Antimicrobial activity against methicillin-resistant Staphylococcus aureus ATCC 43300 at 87 uM; format: functional, organism-based

Row | Structure (SMILES) | IC50 (Plasmodium falciparum [1]) | IC50 (Plasmodium falciparum [2]) | selectivity ratio [3] | Activity (Vero [4]) | selectivity ratio [5] | IC50 [8] | MBC [8] | MIC [8] | IC50 (Cryptococcus neoformans [12]) | Activity (Aspergillus fumigatus) | Activity (Pseudomonas aeruginosa) | Activity (Escherichia coli) | also measured
1 | C[C@@H]1CC[C@H]2[C@@H](C)C(=O)O[C@@H]3O[C@@]4(C)CC[C@@H]1[C@]32OO4 [ARTEMISININ] | 6.3 nM | 4.5 nM | > 3700 | Non-toxic | > 2700 | – | – | – | – | – | – | – | –
2 | O=C(O)c1cn(C2CC2)c2cc(N3CCNCC3)c(F)cc2c1=O [CIPROFLOXACIN] | – | – | – | – | – | 1100 nM | 3 µM (≈ 0.994 µg/mL) | 1.5 µM (≈ 0.497 µg/mL) | – | – | – | – | Activity (Staphylococcus aureus [6]): inactive; MIC (Staphylococcus aureus [7]): 1.5 µM (≈ 0.497 µg/mL)
3 | C[C@@H]1[C@H](O)[C@@H](C)/C=C/C=C/C=C/C=C/C=C/C=C/C=C/[C@H](O[C@@H]2O[C@H](C)[C@@H](O)[C@H](N)[C@@H]2O)C[C@@H]2O[C@](O)(C[C@@H](O)C[C@@H](O)[C@H](O)CC[C@@H](O)C[C@@H](O)CC(=O)O[C@H]1C)C[C@H](O)[C@H]2C(=O)O [AMPHOTERICIN B] | – | – | – | – | – | – | – | – | – | – | – | – | IC50 (Cryptococcus neoformans [9]): 800 nM; MFC (Cryptococcus neoformans [10]): 1.35 µM (≈ 1.25 µg/mL); MIC (Cryptococcus neoformans [10]): 1.35 µM (≈ 1.25 µg/mL); MFC (Candida albicans [11]): 1.35 µM (≈ 1.25 µg/mL)
4 | O[C@]12C=C(c3nccc4c3[nH]c3ccccc34)[C@@H]3CCN(CCCC/C=C\CC1)C[C@@]31C[C@@H]3/C=C\CCCCN3[C@H]12 [MANZAMINE A] | 17 nM | 20 nM | 25.2 | – | 29.4 | 180 nM | 2.84 µM (≈ 1.56 µg/mL) | 0.36 µM (≈ 0.198 µg/mL) | 2.7 µM | inactive | inactive | inactive | MFC (Cryptococcus neoformans [12]): 23 µM (≈ 12.6 µg/mL); MIC (Cryptococcus neoformans [12]): 5.7 µM (≈ 3.13 µg/mL); Activity (Staphylococcus aureus [13]): inactive; IC50 (Vero [14]): 501 nM; IC50 (Staphylococcus aureus [7]): 0.18 µM; IC50 (Candida albicans [11]): 16.4 µM; Activity (Candida albicans [15]): inactive
5 | Cn1c2ccccc2c2ccnc(C3=C[C@@]4(O)CC/C=C\CCCCN5CCC3[C@]3(C[C@@H]6/C=C\CCCCN6[C@H]34)C5)c21 (some centres undefined) [9N-METHYLMANZAMINE A] | – | – | – | Non-toxic | – | – | – | – | – | inactive | inactive | inactive | Activity (Plasmodium falciparum [16]): inactive; Activity [17]: inactive; Activity (Candida albicans [18]): inactive; Activity (Staphylococcus aureus [19]): inactive; Activity (Plasmodium falciparum [20]): inactive; Activity (Cryptococcus neoformans [10]): inactive
6 | C[n+]1ccc2c([nH]c3ccccc32)c1C1=C[C@@]2(O)CC/C=C\CCCCN3CCC1[C@]1(C[C@@H]4/C=C\CCCCN4[C@H]12)C3.O=S(=O)([O-])C(F)(F)F (some centres undefined) | 736 nM | 1010 nM | > 17.5 | Non-toxic | > 24 | 17800 nM | 44.5 µM | 44.5 µM | 71.1 µM | inactive | inactive | inactive | Activity (Hepatitis C virus [21]): 99.87%; Activity (Candida albicans [18]): inactive; IC50 (Staphylococcus aureus [7]): 44.5 µM; MBC (Staphylococcus aureus [7]): 89 µM; MIC (Staphylococcus aureus [7]): 89 µM; Activity (Hepatitis C virus [22]): 100%; Activity (Cryptococcus neoformans [10]): inactive
7 | CO[C@]12C=C(c3c4[nH]c5ccccc5c4cc[n+]3C)C3CCN(CCCC/C=C\CC1)C[C@@]31C[C@@H]3/C=C\CCCCN3[C@H]12.O=S(=O)([O-])C(F)(F)F (some centres undefined) | – | – | – | Non-toxic | – | – | – | – | 52 µM | inactive | inactive | inactive | MFC (Cryptococcus neoformans [12]): 87 µM; MIC (Cryptococcus neoformans [12]): 87 µM; Activity (Plasmodium falciparum [16]): inactive; Activity (Candida albicans [23]): inactive; Activity [24]: inactive; Activity (Staphylococcus aureus [25]): inactive; Activity (Plasmodium falciparum [20]): inactive
8 | CCN(CC)CCCC(C)Nc1ccnc2cc(Cl)ccc12 (centres undefined) [CHLOROQUINE] | – | – | – | Non-toxic | – | – | – | – | – | – | – | – | –
